# In the RNAGym collection of RNA variant scans (doi:10.1126/science.aae0568):
# Variants at the floor of the assay were thinned out.
# B1: tRNA (parent)
# chain: GUUCCGUUGGCGUAAUGGUAACGCGUCUCCCUCCUAAGGAGAAGACUGCGGGUUCGAGUCCCGUACGGAACG
# Variants of: B1
# Assay: yeast fitness relative to wild type (ratio to wild type); higher = fitter; tRNA-Arg(CCU), competitive growth, 37 C, YPD
# Outline: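 Variants of the tRNA-Arg(CCU) gene, chemically synthesised with a 3% per-site mutation rate at 69 sites, were placed at the native genomic locus in Saccharomyces cerevisiae. The pooled strains were competed in YPD at 37°C for 24 hours in six parallel replicates. Gene amplicons from the start population and from each end population were read by 100-nucleotide paired-end sequencing. Darwinian fitness relative to wild type came from changes in genotype frequencies; genotypes needed ≥ 100 starting reads, and estimates < 0.5 were set to 0.5.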
row,Variant,yeast fitness
1,GUUCUGAUGGCGUAAUGGUAACGCGUCACCCUCCUAAGGAGAAGACUGUGGGUUCGAGUCCCGUACGGAACG,≤ 0.5
2,GUUCUGUUGGCGUAAUGGUAACGCGUCUCCCUCCUAAGGAGAAGACUGCGAGUUCGUGUCCCGUACGGAACG,≤ 0.5
3,GUUCUGUUGGCGUAAUGGUAACGCGUCUCCCUCCUAAGGAGAAGACUGCGGGUUCCAGUCCCGUACGGAACG,0.651
4,GUUCUGUUGGCGUAAUGGUAACGCGUCUCCCUCCUAAGGAGAAGACUGCGGGUUCAAGUCCCGUACGGAACG,0.937
5,GUUCUGUUGGCGUAAUGGUAACGCGUCUCCCUCCUAAGGAAAAGACUGCGGGUUCCAGUCCGGUACGCAACG,≤ 0.5
6,GUUCUGUUGGCGUAAUGGUAACGCGUCUCCCUCCUAAGGAGAAGACUGCGGGUUCAAGGCCCGUACGGAACG,0.516
7,GUUCUGUUGGCGUAAUGGUAACGCGUCUCCCUCCUAAGGAGAAGACUGCGGGUUCCUGUCCCGUACGGAACG,≤ 0.5
8,GUUCUGUUGGCGUAAUGGUAACGCGUCUCCCUCCUAAGGAAAAGAACGCGGGUUCGAGUCCCGUACGGAACG,0.568
9,GUUCUGAUGGCGUAAUGGUCACGCGUCUCCCUCCUAAGGAGAAGACUGCGGGUUCGAGUCCCGUACGCAACG,≤ 0.5
10,GUUCUGUUGGCGUAAUGGUAACGCGUCUCCCUCCUAAGGAGAACACUGUGGGUUCGAGUCCCGGACAGAACG,0.51
11,GUUCUGCUGGCGUAAUGGUAACGCGUCUCACUCCUAAGGAGCAGACUGCGGGUUCGAGUCCCGUUCGGUACG,≤ 0.5
12,GUUCUGUUGGCGUAAUGGUAACGCGUCUCCCUCCUAAGGAGAAGACUGCGGGUUCCAGUCCCGUGCGGAACG,0.536
13,GUUCUGUUGGCGUAAUGGUAACGCGUCUCCCUCCUAAGGAGAAGACUGCGCGUUCCAGUCCCGUACGGUACG,≤ 0.5
14,GUUCUGUUGGCGUAAUGGUAACGCGUCUCCCUCCUAAGGAGAAGACUGCGAGUUCGAGUCCCGUACGGAACG,0.798
15,GUUCUGUUGGCGUAAUGGUAACGCGUCUCCCUCCUAAGGAGAAGACUGCGCGCUCGAGUCCCGUACGGAACG,≤ 0.5
16,GUUCUGUUGGCGUAAUGGUAACGCGUCUCCCUCCUAAGGAGAAGACUGCGCGUUCCAGUCCCGUACGGAACG,≤ 0.5
17,GUUCUGUUGGCGUAAUGGUAACGCGUCUCCCUCCUAAGGAGAAGACUGCGGGUUCGACUCCCGUACGAAACG,0.513
18,GUUCUGUUGGCGUAAUGGUAACGCGUCUCCCUCCUAAGGAGAAGACUGCGGGUUCGACCCCCGUACGGAACG,0.675
19,GUUCUGUUGGCGUAAUGGUAACGCGUCUCCCUCCUAAGGAGAAGACUGCGGGUUCGACUCCCGUACGGAACG,1

row,Variant,yeast fitness
1,GUUCUGUUGGCGUAAUGGUAACGCGUCUCCCUCCUAAGGAGAAGACUGCGGGUUCGAAUCCCGUACGGAACG,0.88
2,GUUCUGAUGGCGUAAUGGUAACGCGUCACCCUCCUAAGGAGAAGACUGCGGGUUCGAGUCCCGUACGGAACG,0.573
3,GUUCUGAUGGCGUAAUGGUAACGCGUCUCCCUACUAAGGAGAAGCCUGCGGGUUCGAGUCCCGUACGGAACG,0.573
4,GUUCUGAUGGCGUAAUGGUAACGCGUCUCCCUCCUAAGGAGAAGACUGCGGGUUCGAGUCCCGUACGGAACG,0.772
5,GUUCUGGUGGCGUAAUGGUAACGCGUCUCCCUCCUAAGGAGAAGACUGCGGGUUCGAGUCCCGUACGGAACG,0.894
6,GUUCUGCUGGCGUAAUGGUAACGCGUCUCCCUCCUAAGGAGAAGACUGCGGGUUCGAGUCCCGUACGGAACG,0.92
7,GUUCUGUUGGCGUAAUGGUAACGCGUCUCCCUCCUAAGGAGAAGACUGCGGGUUCGACUCCCGUAGGGAACG,≤ 0.5
8,GUUCUGAUGGCGUAAUGGUAACGCGACUCCCUCCUAAGCAGAAGACUGCGGGUUCGAGUCCCGUACGGAACG,≤ 0.5
9,GUUCUGUUGGCGUAAUGGUAACGCGUCUCCCUCCUAAGGAGAAGACUGCGGGUUCAAGUCCCGUGUGGAACG,0.671
10,GUUCUGUUGGCGUAAUGGUAACGCGUCUCCCUCCUAAGGAGAAGACUGCGGGUUCGAGUCCCAUACGGAACG,0.828
11,GUUCUGUUGGCGUAAUGGUAACGCGUCUCCCUCCUAAGGAGAAGACUGCGGGUUCGAGUCCCCUACGGAACG,0.664
12,GUUCUGAUGGCGUAAUGGUAACGCGUCUCACUCCUAAGGAGAAGACUGCGGGUUCCAGUCCCGUAGGGAACG,≤ 0.5
13,GUUCUGUUGGCGUAAUGGUAACGCGUCUCCCUCCUAAGGAGAAGACUACAGGUUUGAGUCCCGUCCGGAACG,≤ 0.5
14,GUUCUGUUGGCGUAAUGGUAACGCGUCUCCCUCCUAAGGAGAAGACUGCCCGUUCCAGUCCCGUACGGUACG,≤ 0.5
15,GUUCUGCUGGCGUAAUGGUAACGCGUCUCGCUCCUAAGGAGCAGACUGCGGAUUUGAGUCCCGUAUGGAACG,≤ 0.5
16,GUUCUGUUGGCGUAAUGGUAACGCGUCUCCCUCCUAAGGAGAAGACUCCGGGUUCGAGUCCCGUACGGAACG,0.853
17,GUUCUGUUGGCGUAAUGGUAACGCGUCUCCCUCCUAAGGAGAACACUGCGGGUUCGAGUCCCGUACGGAACG,1.01
18,GUUCUGUUGGCGUAAUGGUAACGCGUCUCCCUCCUAAGGAACAGACUGCCGGUUCGAGUCCCGUACGGAGCG,0.535
